Like-named read-outs stand apart in the source and are kept apart here.
Experiments:
[1] = In vitro metabolic stability in rat liver microsomes; type: in vitro ADME; conditions: 0.5 μM compound, 1 mg/ml microsomal protein, NADPH, 37°C, n=3, mean±S.D.
In short: (§1)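 Pooled liver microsomes (1 mg/ml protein) with 0.5 μM test compound, added from acetonitrile stock, in 0.2 M phosphate pH 7.4 with NADPH-regenerating system (1.3 mM NADP+, 3.3 mM glucose-6-phosphate, 0.4 U/ml G6P dehydrogenase), shaken at 37°C. Samples at 5–120 min quenched in acetonitrile with deuterated internal standard, centrifuged, and analysed by LC-MS/MS for % remaining. Half-life reported; n=3, mean±S.D.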

[2] = In vitro metabolic stability in human liver microsomes; type: in vitro ADME; conditions: 0.5 μM compound, 1 mg/ml microsomal protein, NADPH, 37°C, n=3, mean±S.D.
In short: as §1

[3] = In vitro metabolic stability in monkey liver microsomes; type: in vitro ADME; conditions: 0.5 μM compound, 1 mg/ml microsomal protein, NADPH, 37°C, n=3, mean±S.D.
In short: as §1

[4] = In vitro metabolic stability in dog liver microsomes; type: in vitro ADME; conditions: 0.5 μM compound, 1 mg/ml microsomal protein, NADPH, 37°C, n=3, mean±S.D.
In short: as §1

[5] = In vitro metabolic stability in mouse liver microsomes; type: in vitro ADME; conditions: 0.5 μM compound, 1 mg/ml microsomal protein, NADPH, 37°C, n=3, mean±S.D.
In short: as §1

[6] = type: in vitro ADME, human, rat, mouse, monkey, dog
human CYP11A1 = biological target: T1, human CYP11A1 (Homo sapiens, UniProt P05108); assay: Metabolism by purified recombinant CYP11A1 in reconstituted system; type: in vitro ADME; conditions: 50 μM substrate in 0.45% cyclodextrin, 1 μM human CYP11A1, 1 h incubation
T1 sequence (P05108 40-521): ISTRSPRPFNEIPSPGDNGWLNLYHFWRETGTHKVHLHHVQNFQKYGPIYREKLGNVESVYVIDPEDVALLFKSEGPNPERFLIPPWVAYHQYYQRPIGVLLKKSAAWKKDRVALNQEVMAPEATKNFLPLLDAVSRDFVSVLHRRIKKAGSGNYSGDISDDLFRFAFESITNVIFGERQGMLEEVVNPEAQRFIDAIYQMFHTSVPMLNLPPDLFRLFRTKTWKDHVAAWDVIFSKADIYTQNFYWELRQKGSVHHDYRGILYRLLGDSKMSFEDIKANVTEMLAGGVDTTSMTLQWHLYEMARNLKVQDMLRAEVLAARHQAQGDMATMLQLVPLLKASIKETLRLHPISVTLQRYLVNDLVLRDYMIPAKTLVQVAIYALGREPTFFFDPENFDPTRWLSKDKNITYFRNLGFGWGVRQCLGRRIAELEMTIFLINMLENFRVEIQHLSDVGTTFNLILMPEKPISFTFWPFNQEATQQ
In short: (§2)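 Reconstituted system: adrenodoxin (15 μM), adrenodoxin reductase (4 μM), purified recombinant human CYP11A1 or CYP27A1 (1 μM). Substrate at 50 μM final, solubilised in 0.45% 2-hydroxypropyl-β-cyclodextrin. Incubation 1 h, extended for some analogs to 2 h (CYP11A1) or 3 h (CYP27A1). Products extracted with dichloromethane and resolved by reverse-phase HPLC. Read-outs are % substrate conversion and number of products.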

human CYP27A1 = biological target: T2, human CYP27A1 (Homo sapiens, UniProt Q02318); assay: Metabolism by purified recombinant CYP27A1 in reconstituted system; type: in vitro ADME; conditions: 50 μM substrate in 0.45% cyclodextrin, 1 μM human CYP27A1, 1 h incubation
T2 sequence (Q02318 34-531): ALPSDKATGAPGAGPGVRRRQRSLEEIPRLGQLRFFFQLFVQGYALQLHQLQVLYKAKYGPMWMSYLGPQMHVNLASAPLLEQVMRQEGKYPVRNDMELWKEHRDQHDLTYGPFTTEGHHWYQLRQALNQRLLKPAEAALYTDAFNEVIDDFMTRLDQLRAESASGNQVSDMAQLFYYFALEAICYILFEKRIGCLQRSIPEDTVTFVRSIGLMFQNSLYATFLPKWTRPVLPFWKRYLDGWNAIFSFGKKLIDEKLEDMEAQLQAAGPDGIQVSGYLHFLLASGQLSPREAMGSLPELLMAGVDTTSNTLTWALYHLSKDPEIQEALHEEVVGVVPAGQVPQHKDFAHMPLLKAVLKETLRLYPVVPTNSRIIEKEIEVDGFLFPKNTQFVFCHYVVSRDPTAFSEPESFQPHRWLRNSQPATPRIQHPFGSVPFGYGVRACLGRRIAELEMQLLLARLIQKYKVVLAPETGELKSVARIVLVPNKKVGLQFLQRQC
In short: as §2

rat CYP24A1 = biological target: T3, rat CYP24A1 (Rattus norvegicus, UniProt Q09128); assay: Metabolism by purified recombinant CYP24A1 in reconstituted system; type: in vitro ADME; conditions: phospholipid vesicles, 0.025 mol secosteroid/mol phospholipid, 1 μM rat CYP24A1, 1 h
T3 sequence (Q09128 36-514): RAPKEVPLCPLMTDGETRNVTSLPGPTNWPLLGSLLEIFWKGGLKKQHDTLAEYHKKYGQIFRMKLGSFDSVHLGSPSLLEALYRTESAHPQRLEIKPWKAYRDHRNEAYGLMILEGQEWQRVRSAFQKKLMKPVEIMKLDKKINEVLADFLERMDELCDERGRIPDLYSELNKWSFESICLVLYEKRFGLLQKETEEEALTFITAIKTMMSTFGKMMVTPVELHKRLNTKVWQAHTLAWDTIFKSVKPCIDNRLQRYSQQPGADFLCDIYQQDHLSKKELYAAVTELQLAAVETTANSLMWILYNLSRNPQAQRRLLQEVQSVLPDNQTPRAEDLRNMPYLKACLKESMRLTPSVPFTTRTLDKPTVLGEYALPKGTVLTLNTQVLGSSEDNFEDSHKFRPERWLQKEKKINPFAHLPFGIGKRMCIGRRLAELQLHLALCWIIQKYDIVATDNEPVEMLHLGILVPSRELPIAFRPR
In short: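 Reconstituted system: purified recombinant rat CYP24A1 (1 μM), adrenodoxin (15 μM) and adrenodoxin reductase (4 μM). Test compound incorporated into phospholipid vesicles at 0.025 mol secosteroid/mol phospholipid. Incubated 1 h. Products extracted with dichloromethane and resolved by reverse-phase HPLC. Result expressed as percentage conversion of substrate to products and number of products.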

rats = conditions: 3 μg/kg for seven consecutive days; cited from earlier work
mice = conditions: up to 30 μg/kg for three weeks; cited from earlier work
male C57/BL6 mice = assay: In vivo toxicity study; conditions: for calcification in organs / histopathological analysis of the major organs (liver, heart, kidney) / toxicity in vivo (clinical pathology chemistry profile, complete blood count): 60 μg/kg i.p., three weeks
mice or rats = conditions: cited from earlier work
[7] = 60 μg/kg i.p. once daily for three weeks

Compound	half-life in liver microsomes, Rat [1] [min]	half-life in liver microsomes, Human [2] [min]	half-life in liver microsomes, Monkey [3] [min]	half-life in liver microsomes, Dog [4] [min]	half-life in liver microsomes, Mouse [5] [min]	half-life in liver microsomes, average of five different species [6] [min]	CYP27A1 No. of different products (at least 2% of total secosteroids) (human CYP27A1)	CYP24A1 No. of different products (at least 2% of total secosteroids) (rat CYP24A1)	body weight (male C57/BL6 mice; [7]) [g]	serum calcium (male C57/BL6 mice; [7]) [mg/dL]	calcification in organs (male C57/BL6 mice)	histopathological analysis of the major organs (liver, heart, kidney) (male C57/BL6 mice)	toxicity in vivo (clinical pathology chemistry profile, complete blood count) (male C57/BL6 mice)	further results
C=C1CC[C@H](O)C/C1=C/C=C1\CCC[C@@]2(C)[C@H]1CC[C@@H]2[C@@](C)(O)CCCC(C)C [20S(OH)D3, 20S-hydroxyvitamin D3]	43 ± 1	60 ± 4	37 ± 1	47 ± 1	42 ± 2	50	3	3	25 ± 1	8.8 ± 0.66	Calcification was not present	six out of the seven mice treated with 20S(OH)D3 show unremarkable histology	did not show toxicity	CYP11A1 % conversion of substrate to products (human CYP11A1): 21%; CYP11A1 No. of different products (at least 2% of total secosteroids) (human CYP11A1): 3; effect on systemic calcium levels (rats): no effect on systemic calcium levels; effect on systemic calcium levels (mice): no effect on systemic calcium levels; highest possible dose that does not cause noticeable cytotoxic effects (male C57/BL6 mice; i.p. once daily for three weeks, stated as probable): 60 µg/kg
C=C1/C(=C\C=C2/CCC[C@]3(C)[C@@H]([C@H](C)CCCC(C)(C)O)CC[C@@H]23)C[C@@H](O)C[C@@H]1O [1,25(OH)2D3, 1,25-dihydroxy vitamin D3, reference compound]	–	–	–	–	–	–	–	–	–	–	–	–	–	dose reported to generate hypercalcemia (mice or rats; mice (ref 37) or rats (ref 20)): ≥ 1 µg/kg; body weight (male C57/BL6 mice; 2 μg/kg i.p. once daily for three weeks): 21 ± 1 g; serum calcium (male C57/BL6 mice; 2 μg/kg i.p. once daily for three weeks, positive control): 14.6 ± 0.48 mg/dL
C=C1CC[C@H](O)C/C1=C/C=C1\CCC[C@]2(C)[C@@H]([C@H](C)CCCC(C)(C)O)CC[C@@H]12 [25(OH)D3, 25-hydroxyD3]	–	–	–	–	–	–	–	–	–	–	–	–	–	dose reported to generate hypercalcemia (mice or rats; in vivo): ≥ 1 µg/kg
C=C1CC[C@H](O)C/C1=C/C=C1\CCC[C@@]2(C)C1CC[C@@H]2[C@@](C)(O)CCCC(C)C (stereo partly drawn) [20R(OH)D3, 20R-hydroxyvitamin D3]	19 ± 3	34 ± 2	15 ± 1	21 ± 2	25 ± 1	30	3	4	25 ± 1	8.6 ± 0.77	Calcification was not present	unremarkable histology	did not show toxicity	CYP27A1 % conversion of substrate to products (human CYP27A1): 90%
